Screening data (PubChem)
Most compounds without a hit are left out; they make up all but 1.4% or so of the library.
Diaph inh CS = diaphorase inhibitors and chemical oxidizers, primary screen, counter-screen for diaphorase-coupled primary assays, biochemical, uHTS, resorufin fluorescence. inhibition, % at 20 µM. AID 1217, 2008. 190,000 compounds, 0.69% hits. diaphorase resazurin-to-resorufin fluorescence, NADH, 16 min; bacterial (C. kluyveri) enzyme, not human;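 active means primary screen inhibition at 20 µM above a set limit, cut at about 50% in these data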;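 further: plate controls were DMSO with full reaction for no effect and wells lacking NADH for full effect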
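Test system: Clostridium kluyveri diaphorase enzyme / Quantity: diaphorase at 0.14 U/mL in enzyme working solution / Incubation: 16-min room-temperature incubation before reading / Benchmarks: NADH-free wells as positive control, DMSO-only neutral wells / Signal: resorufin fluorescence 544/590 nm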
Diaphorase act = compounds boosting diaphorase resazurin reduction – biochemical, uHTS, resorufin fluorescence, counter-screen for diaphorase-coupled primary assays, primary screen | Diaphorase/resazurin coupled assay, 16 min; active compounds read high; 1 = vehicle wells, 0 = NADH-free wells | 190,000 compounds, 0.005% hits | activation factor at 20 µM | AID 1229, 2008;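 active means diaphorase activity raised at least twofold by the compound at 20 µM; inactive means activation factor below 2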
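Test system: Clostridium kluyveri diaphorase, purified enzyme; input: enzyme 0.07 U/mL final; buffer or medium: 50 mM HEPES pH 7.4 with 4.542 mM MgCl2, 0.005% Tween 20; also added: 0.114 mM NADH and 0.1 mM resazurin, final amounts; schedule: 16 min enzyme reaction, ambient temperature; technique: fluorescence of resorufin, 544 nm excitation, 590 nm emission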
Fh CTSL1 inh = Fasciola hepatica cathepsin L1 inhibitors, primary screen, counter-screen for PFM18AAP inhibitor project, biochemical, QFRET, fluorogenic peptide substrate. recombinant F. hepatica cathepsin L1, Z-Leu-Arg-MCA fluorescence. inhibition, % at 5.96 µM. 300,000 compounds, 0.49% hits. AID 1906, 2009;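 active means inhibition above the mean of all tested compounds plus 3 SD, set per screening campaign, cut at about 17% in these data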;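 further: 0% = plate median of test compound wells and 100% = 1 µM Z-Phe-Ala-diazomethylketone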
HKDC1 inhibitor = HKDC1 hexokinase inhibitors, primary screen, biochemical, fluorescence, uHTS. AID 493160, 2011. inhibition, % at 20 µM. recombinant HKDC1, G6PDH/diaphorase resazurin coupled fluorescence. 340,000 compounds, 0.16% hits;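 active means inhibition above about 35% when tested at 20 µM, limit read from the data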;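 further: plate controls were DMSO wells with enzyme for no effect and DMSO wells lacking enzyme for full effect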
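Assay system: in-house recombinant HK5 (HKDC1) enzyme. Input: HKDC1 at 5 µg/mL. Medium: Tris pH 8.0 buffer with MgCl2, Tween-20, BSA, BME. Dosing: single 20 µM dose. Schedule: 90 min reaction incubation at room temperature, dark. Signal: resazurin-to-resorufin fluorescence via G6PDH and diaphorase coupling, 525/613 nm. Controls: DMSO-enzyme wells negative, buffer-substituted wells positive.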
ATG4B inh = ATG4B protease inhibitors, primary screen, biochemical, fluorescence, uHTS. inhibition, % at 8.33 µM. Cysteine protease ATG4B (Homo sapiens), Q9Y4P1. AID 504462, 2011. ATG4B cleavage of LC3-PLA2, NBD-HPC fluorescence, 1 h. 340,000 compounds, 0.51% hits; in the data active means inhibition above about 40%
Target sequence (Q9Y4P1 whole entry, looked up): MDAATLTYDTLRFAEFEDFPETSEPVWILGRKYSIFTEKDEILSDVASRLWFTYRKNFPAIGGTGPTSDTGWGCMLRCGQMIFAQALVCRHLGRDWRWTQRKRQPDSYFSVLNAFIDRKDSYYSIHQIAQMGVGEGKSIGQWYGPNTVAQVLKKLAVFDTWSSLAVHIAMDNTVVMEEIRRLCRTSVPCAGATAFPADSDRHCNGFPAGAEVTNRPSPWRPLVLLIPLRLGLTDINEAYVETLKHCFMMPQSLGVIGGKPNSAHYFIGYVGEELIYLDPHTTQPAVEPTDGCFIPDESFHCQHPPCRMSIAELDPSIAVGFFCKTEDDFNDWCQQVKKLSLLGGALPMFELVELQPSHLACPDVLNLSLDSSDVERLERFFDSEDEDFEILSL
* hit, by the source's call; . = not tested or not shown.

SMILES | Diaph inh CS | Diaphorase act | Fh CTSL1 inh | HKDC1 inhibitor | ATG4B inh
Cc1ccc(/C=N\NC(=O)/C(=C\Nc2nccc(C)n2)NC(=O)c2ccccc2)cc1 | . | . | 21.9* | 11.3 | 2.1
CN(C)C(CNC(=O)c1cc(Br)ccc1Cl)c1ccco1 (stereo not given) | . | . | 22.4* | -4.8 | -11.7
CCOc1ccc(NC(=O)N2CCC(NC(=O)C(Cc3ccccc3OC)NC(C)=O)CC2)cc1 (stereo not given) | . | . | -1.3 | -5.0 | 1.1
O=[N+]([O-])c1cc2c(cc1/C=N/n1c(-c3ccccc3)n[nH]c1=S)OCO2 | 55.0* | 0.4 | 1.6 | 6.5 | -10.9
O=C(O)c1ccc(Cl)c2c1C1C=CCC1C(c1ccccn1)N2 (stereo not given) | 55.7* | 0.4 | 0.7 | . | .
Cc1cc(C(=O)N/N=C/c2ccc(O)c(O)c2O)c(C)n1-c1ccccc1 | 88.8* | 0.1 | . | 17.5 | -1.0
CC(C)Cn1c(N)c(C(=O)COC(=O)/C=C/c2ccccc2)c(=O)n(C)c1=O | . | . | 5.6 | -0.4 | -2.9
S=c1[nH]cnc2scc(-c3ccc(Br)cc3)c12 | 29.5 | 0.7 | 2.1 | 6.5 | -9.5
CNC1=C(N(C(C)=O)c2ccc(Br)cc2)C(=O)c2ccccc2C1=O | 40.7 | 0.6 | 32.7* | 9.2 | -7.7
CCOc1ccc(/C(C)=N/NC(=O)c2nnn(-c3nonc3N)c2-c2cccs2)cc1 | . | . | 2.0 | -1.5 | 0.6
CCN(c1ccccc1)S(=O)(=O)c1cccc(C(=O)N(C)CC(=O)Nc2ccc(F)c(F)c2F)c1 | . | . | . | -5.2 | -2.9
O=c1cc(CSc2ccccc2)[nH]c(=S)[nH]1 | 40.3 | 0.6 | 4.5 | 3.4 | -9.6
CC1CC(C)CN(CC(=O)Nc2cc(S(=O)(=O)N3CCOCC3)ccc2N2CCCC2)C1 (stereo not given) | . | . | . | -4.2 | 3.0
Cn1cccc1C(NC(=O)c1ccccc1)C(Cl)(Cl)Cl (stereo not given) | . | . | -5.3 | -1.1 | 1.6
Cc1ccc(-c2csc(NC(=O)c3ccc(C)o3)n2)cc1 | 16.8 | 0.8 | -3.2 | -0.1 | 24.4
Cc1cccc(N2CSC3=C(C#N)C(c4ccc(C)o4)CC(=O)N3C2)c1 (stereo not given) | 63.9* | 0.4 | -3.6 | . | .
COCC(=O)Nc1c(C(=O)Nc2ccc3c(c2)OCO3)oc2ccccc12 | . | . | 1.4 | -3.8 | -6.3
CC(=O)NC1=C(N(C)C2CCS(=O)(=O)C2)C(=O)c2ccccc2C1=O (stereo not given) | 62.0* | 0.4 | 7.1 | 39.4* | 1.5
O=C(COC(=O)c1cccc2c1C(=O)c1ccccc1C2=O)NC1CCCCC1 | 23.5 | 0.8 | 11.1 | 10.6 | -10.0
CN(C)C(CNC(=O)c1cc(S(=O)(=O)N2CCOCC2)ccc1F)c1cccs1 (stereo not given) | . | . | . | -2.0 | 1.1
Cc1ccc(/C=N/n2c(-c3ccccc3)n[nH]c2=S)cc1 | . | . | 0.5 | -2.5 | 6.6
CC1=Nc2nc(N3CCCCC3)c(C#N)c3c4c(nc(c23)N1)N(c1ccc(C(C)C)cc1)C(=O)C4 | 80.9* | 0.2 | 3.0 | -4.0 | -0.3
CCc1c(O)nc(SCC(=O)N2CCc3cc(OC)c(OC)cc3[C@@H]2C)[nH]c1=O | . | . | -0.2 | 5.2 | -5.4
Cc1nnc2sc(SCC(=O)N3CCC(C)CC3)nn2c1=O | . | . | 47.3* | -10.1 | -1.6
NS(=O)(=O)c1ccc(N2CCN(C(=O)c3ccco3)CC2)nc1 | . | . | . | -4.0 | -3.3
SMILES | Diaph inh CS | Diaphorase act | Fh CTSL1 inh | HKDC1 inhibitor | ATG4B inh
NC(=O)CSc1nc2scc(-c3ccco3)c2c(=O)n1-c1ccccc1 | 16.1 | 0.8 | 27.8* | 1.6 | 20.4
O=[N+]([O-])C(=C1Nc2ccccc2N1)C(Cl)=C(Cl)Cl | 45.1 | 0.5 | 19.6* | 13.6 | 1.0
O=C(NCc1ccco1)c1cccn2c(=O)c3cc4ccccc4cc3nc12 | 65.9* | 0.3 | . | . | .
Nc1ccc(Br)cc1Br | . | . | 2.1 | 2.0 | 17.2
Nc1[nH]n2c(=O)cc(-c3ccccc3)nc2c1N=Nc1ccc(S(N)(=O)=O)cc1 | 89.7* | 0.1 | 5.5 | 8.5 | -9.0
COc1ccc(NC(=O)Nc2cccc3c2O[C@H](CN(C)S(C)(=O)=O)[C@@H](C)CN([C@H](C)CO)C3=O)cc1 | . | . | . | -5.4 | -2.4
COc1cc(CN2CCNC(=O)C2CC(=O)NC2CCCC2)cc(OC)c1 (stereo not given) | . | . | -1.3 | -1.2 | -4.7
CCOc1ccc(S(=O)(=O)NCCC(=O)NCC(c2ccc(F)cc2)N2CCOCC2)cc1 (stereo not given) | . | . | 18.1* | -6.0 | -3.6
CCCn1c(N)c(C(=S)NC(=O)C2CC2)c(=O)n(C)c1=O | 51.6* | 0.5 | . | -5.7 | 2.5
Cc1ccccc1CNC1CCCCC1 | 1.2 | 1 | 0.4 | -0.8 | -11.2
CC1CCN(CCC(=O)Nc2ccc(Br)cc2)CC1 | . | . | -1.9 | 3.9 | 4.7
CC(=O)c1ccc(N2CCN(C(=O)c3cc(-c4cccnc4)nc4ccc(Br)cc34)CC2)cc1 | 52.1* | 0.5 | 0.4 | 0.0 | -0.6
CCOc1cc(C2CC(=O)N3CN(C4CCCCC4)CSC3=C2C#N)ccc1O (stereo not given) | 57.9* | 0.4 | 79.6* | 17.1 | 0.1
C#CC(=O)N(c1ccc(OC)cc1OC)C(C(=O)NC1CCCC1)c1cccs1 (stereo not given) | 3.4 | 1 | 29.5* | 17.1 | -0.9
Cc1ccccc1Cn1nnc2c1C(=O)c1ccccc1C2=O | . | . | 25.4* | 6.7 | -5.6
Oc1ccccc1CNc1cccc2cccnc12 | 65.6* | 0.3 | -0.6 | 18.4 | -4.8
O=C(CCC(=O)N1CCc2ccccc2C1)NCCc1ccc(Cl)cc1 | . | . | -9.1 | -3.0 | 0.4
NC(=O)c1c(NC(=O)CSc2nnc(-c3ccco3)n2-c2ccccc2)sc2c1CCC2 | 53.0* | 0.5 | 2.5 | 3.1 | 13.3
O=C(Nc1cccc(-n2cnnn2)c1)c1cccs1 | . | . | 7.1 | -5.9 | 1.4
CC(=O)N1CCn2c3c(c(=O)c4cc(C)ccc42)CCC31 (stereo not given) | 15.1 | 0.8 | 24.0* | -2.5 | -6.8
CC(=O)O[C@H]1CC(C)(C)C(=C=C/C(C)=C/C=C/C(C)=C/C=C/C=C(C)/C=C/C=C(\C)C(=O)C[C@@]23O[C@]2(C)C[C@@H](O)CC3(C)C)[C@](C)(O)C1 | . | . | 33.9* | 2.5 | -12.0
COc1ccc(NC(=S)Nc2ccc3nccnc3c2)cc1 | 65.4* | 0.3 | -0.8 | 6.8 | -0.9
CCCNC(=O)C(Cc1ccccc1F)NC(=O)c1ccc(C#N)cc1 (stereo not given) | . | . | . | -1.3 | 6.0
COc1cccc(N2CC(C)Cn3c2nc2c3c(=O)[nH]c(=O)n2C)c1 (stereo not given) | . | . | . | -2.9 | 1.6
CC1(C)CC(=O)C2=C(C1)c1c(ccc3ccccc13)NC2c1ccc(OCC(=O)O)cc1 (stereo not given) | . | . | -4.4 | 7.0 | 2.2
